Data taken from paper PMC8164216 (Pharmaceutical research, 2019).
Values joined by “and” are separate entries in the source; they are usually repeats but may differ in a detail not shown here. Equal values may be shown once. Marks after values point to notes of the source that are not given here.

What was measured:
[1] = Pharmacokinetic study in mice, non-compartmental analysis; assay type: in vivo, Female BALB/c mice
Procedure, shortened: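 Mice were dosed IV by tail vein (10, 50, 100 mg/kg) or by oral gavage (100 mg/kg), in 20% w/v cyclodextrin-saline. Plasma from terminal cardiac puncture (n = 3–4/time point; 15 min–24 h IV, 10 min–24 h oral) was quantified by LC/MS/MS (LLOQ 0.15 ng/mL). Naïve-pooled non-compartmental analysis assumed 19 g body weight. AUC was by trapezoidal method, extrapolated to infinity. Fold change is relative to the 10 mg/kg IV dose.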

MCT2 = settings: to a lesser extent than MCT1; cited from earlier work
MCT1 [2] = molecular target: T1, MCT1 (Mus musculus, UniProt P53986); experiment: Full TMDD model; assay type: in vivo, Female BALB/c mice
T1 sequence (P53986 1-493): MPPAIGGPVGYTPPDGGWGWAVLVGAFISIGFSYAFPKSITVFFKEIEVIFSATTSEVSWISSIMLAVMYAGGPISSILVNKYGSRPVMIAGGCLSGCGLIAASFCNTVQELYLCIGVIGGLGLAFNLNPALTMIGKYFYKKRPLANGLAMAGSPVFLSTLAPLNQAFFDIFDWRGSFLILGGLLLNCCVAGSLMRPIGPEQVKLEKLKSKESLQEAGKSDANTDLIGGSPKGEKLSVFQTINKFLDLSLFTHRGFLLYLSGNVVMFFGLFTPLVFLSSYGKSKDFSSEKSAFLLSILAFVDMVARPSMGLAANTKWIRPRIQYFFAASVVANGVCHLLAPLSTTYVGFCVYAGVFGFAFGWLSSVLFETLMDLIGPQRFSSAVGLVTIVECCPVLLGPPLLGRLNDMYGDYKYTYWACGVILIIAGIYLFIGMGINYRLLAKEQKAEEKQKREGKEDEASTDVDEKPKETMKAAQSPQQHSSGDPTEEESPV
T1 sequence (P18572 140-389 partner limits assumed): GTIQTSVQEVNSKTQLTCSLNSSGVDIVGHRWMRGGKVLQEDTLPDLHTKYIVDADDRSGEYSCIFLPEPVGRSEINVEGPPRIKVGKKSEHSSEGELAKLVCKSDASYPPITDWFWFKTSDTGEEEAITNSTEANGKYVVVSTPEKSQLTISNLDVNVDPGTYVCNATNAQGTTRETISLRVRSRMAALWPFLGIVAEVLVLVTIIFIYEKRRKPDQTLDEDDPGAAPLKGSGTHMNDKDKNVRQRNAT

[3] = breast tumor xenograft study; cited from earlier work
[4] = Compartmental PK modeling with enterohepatic cycling and M-M elimination; assay type: in vivo, Female BALB/c mice; settings: for Vp: simultaneous fit of IV and oral data; for Vmax / Km: M-M elimination; for CLb: clearance to bile compartment; for Km: female, BALB/c, mouse, plasma, other: intravenous and oral, fitted simultaneously
Procedure, shortened: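 Female BALB/c mice (18–20 g) got the test compound in 20% w/v cyclodextrin in normal saline, by tail-vein IV (10, 50, 100 mg/kg) or oral gavage (100 mg/kg). Terminal cardiac blood (isoflurane, lithium heparin; n = 3–4/time point) was taken to 24 h, and plasma was assayed by LC/MS/MS. Naïve-pooled IV and oral data were fitted together by maximum likelihood to enterohepatic-cycling models with lag time and Michaelis-Menten elimination.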

MCT1 [5] = settings: cited from earlier work
[6] = Compartmental PK modeling, full TMDD model; assay type: in vivo, Female BALB/c mice
MCT1 [7] = settings: murine 4T1 cells; cited from earlier work
[8] = female, BALB/c, mouse, plasma, iv, 10 mg/kg
[9] = female, BALB/c, mouse, plasma, iv, 50 mg/kg
[10] = female, BALB/c, mouse, plasma, iv, 100 mg/kg
[11] = female, BALB/c, mouse, plasma, po, 100 mg/kg

SMILES: Cc1[nH]nc(C(F)(F)F)c1Cc1sc2c(c1C(=O)N1C[C@](C)(O)CO1)c(=O)n(C)c(=O)n2C(C)C [AZD3965, 5-[(4S)-4-hydroxy-4-methyl-1,2-oxazolidine-2-carbonyl]-1-isopropyl-3-methyl-6-{[3-methyl-5-(trifluoromethyl)-2H-pyrazol-4-yl]methyl}thieno[2,3-d]pyrimidine-2,4-dione]
- Vc/F ([1]; IV 10 mg/kg, mice (19 g)): 53.4 mL
- AUC0−∞, fold change from the lowest IV dose ([1]; IV 50 mg/kg vs 10 mg/kg): 8.36 fold
- CL, fold change from the lowest IV dose ([1]; IV 50 mg/kg vs 10 mg/kg): 0.50 fold
- Cmax, fold change from the lowest IV dose ([1]; IV 50 mg/kg vs 10 mg/kg): 7.49 fold
- Vss, fold change from the lowest IV dose ([1]; IV 50 mg/kg vs 10 mg/kg): 0.58 fold
- t1/2, fold change from the lowest IV dose ([1]; IV 50 mg/kg vs 10 mg/kg): 0.89 fold
- λz, fold change from the lowest IV dose ([1]; IV 50 mg/kg vs 10 mg/kg): 1.12 fold
- Vc/F ([1]; IV 50 mg/kg, mice (19 g)): 31.0 mL
- AUC0−∞, fold change from the lowest IV dose ([1]; IV 100 mg/kg vs 10 mg/kg): 17.5 fold
- CL, fold change from the lowest IV dose ([1]; IV 100 mg/kg vs 10 mg/kg): 0.47 fold
- Cmax, fold change from the lowest IV dose ([1]; IV 100 mg/kg vs 10 mg/kg): 13.6 fold
- Vss, fold change from the lowest IV dose ([1]; IV 100 mg/kg vs 10 mg/kg): 0.65 fold
- t1/2, fold change from the lowest IV dose ([1]; IV 100 mg/kg vs 10 mg/kg): 0.87 fold
- λz, fold change from the lowest IV dose ([1]; IV 100 mg/kg vs 10 mg/kg): 1.16 fold
- Vc/F ([1]; IV 100 mg/kg, mice (19 g)): 34.6 mL
- AUC(0-inf) [1, 8]: 4940 ng·h/mL
- Cmax [1, 8]: 4020 ng/mL
- Vd [1, 8]: 0.0442 L
- clearance [1, 8]: 0.773 mL/min
- concentration at 24 h [1, 8]: 0.285 ng/mL
- half-life [1, 8]: 2.91 h
- k el [1, 8]: 6.61e-05 s⁻¹
- AUC(0-inf) [1, 9]: 41300 ng·h/mL
- Cmax [1, 9]: 30100 ng/mL
- Vd [1, 9]: 0.0256 L
- clearance [1, 9]: 0.383 mL/min
- half-life [1, 9]: 2.6 h
- k el [1, 9]: 7.39e-05 s⁻¹
- AUC(0-inf) [1, 10]: 86400 ng·h/mL
- Cmax [1, 10]: 54500 ng/mL
- Vd [1, 10]: 0.0286 L
- clearance [1, 10]: 0.367 mL/min
- half-life [1, 10]: 2.51 h
- k el [1, 10]: 7.64e-05 s⁻¹
- bioavailability ([1]; female, BALB/c, mouse, plasma, oral, 100 mg/kg): 82.7%
- AUC(0-inf) [1, 11]: 71400 ng·h/mL
- Cmax [1, 11]: 30300 ng/mL
- Tmax [1, 11]: 0.333 h
- half-life [1, 11]: 4.46 h
- k el [1, 11]: 4.33e-05 s⁻¹
- CL/F ([1]; oral 100 mg/kg, mice (19 g)): 26.6 mL/h
- Vc/F ([1]; oral 100 mg/kg, mice (19 g)): 171 mL
- activity against MCT2 (MCT2): some activity
- Rtotal (total transporter concentration) (MCT1 [2]; Model C): 54.8 ± 4.90 μg/ml and 54.8 ± 4.90 (8.92) μg/ml
- kon (MCT1 [2]; Model C, converted based on the molecular weight): 6.21 ± 5.92 (95. 3) μM^−1 h^−1
- koff (MCT1 [2]; mouse): 0.00641 s⁻¹
- concentration in 4T1 tumor versus plasma [3]: 25.5 fold
- CLd ([4]; Model A): 0.332 ± 0.064 (19.3) ml/h
- F ([4]; Model A): 1.00 ± 0.003 (0.32)
- ka ([4]; Model A): 3.39 ± 1.11 (32.7) h^−1
- Vp ([4]; Model A (EHC model)): 48.6 ± 5.86 (12.1) ml
- Vmax ([4]; Model A): 26.4 ± 8.30 (31.7) μg/h
- CLb ([4]; Model A): 0.529 ± 0.074 (13.9) ml/h
- ko ([4]; Model A, first-order rate constant of release from bile): 0.0015 ± 0.0004 ^a (29.0) h^−1
- Tlag ([4]; Model A, fixed in final estimation): 5.92 (Fixed) h
- CLd ([4]; Model B): 0.023 ± 0.003 (11.1) ml/h
- F ([4]; Model B): 0.998 ± 0.003 (0.31)
- ka ([4]; Model B): 5.13 ± 1.98 (38.6) h^−1
- Vp ([4]; Model B (simplified EHC model)): 55.8 ± 5.20 (9.35) ml
- Tlag.iv ([4]; Model B, IV): 6.00 ± 0.0006 (0.01) h
- Vmax ([4]; Model B): 411 ± 42.0 (10.3) μg/h
- CLb ([4]; Model B): 0.178 ± 0.019 (10.8) ml/h
- Tlag.po ([4]; Model B, oral): 5.90 ± 0.06 (1.05) h
- ko ([4]; Model B, zero-order rate constant of release from bile): 0.386 ± 0.146 ^b (37.9) ng/h
- Km ([4]; Model A): 9.59 ± 4.63 µg/mL
- Km ([4]; Model B): 385 ± 58 µg/mL
- Ki (MCT1 [5]): 1.6 nM
- ka ([6]; Model C): 34.4 ± 4.80 (14.0) h^−1
- kpt ([6]; Model C): 0.302 ± 0.074 (24.7) h^−1
- ktp ([6]; Model C): 0.452 ± 0.041 (9.12) h^−1
- Vp ([6]; Model C (full TMDD model), fixed): 2.04 ml and 2.04 (Fixed) ml
- duration of inhibition of L-lactate uptake (MCT1 [7]): up to 5 h
- pre-incubation period for maximal inhibition of L-lactate uptake (MCT1 [7]): 5 min
